This is an account of results in paper PMC2692659 (Cellular signalling, 2009).

Where a SMILES comes first, the peptide text is derived from it. Where only a bound is given, the exact number is not on record here.

The target in data set [1] is T1, Arf GAP2 (Homo sapiens, UniProt Q8N6H7). Format: biochemical. To be noted: for effect of phosphoinositide on Arf GAP2 activity: without coatomer.
In data set [2] the target is T1, Arf GAP2. The data set is described as follows: Cargo peptide titration in coatomer-dependent GAP assay. Format: biochemical. To be noted: for effect of peptide on Arf GAP2 activity: LUVs PI4P 0.03 μm, 3 min 30 °C. The procedure, abridged: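 Arf GAP2 [1–521]-His6 (E. coli, refolded from inclusion bodies) at 11.4 nM, with 124 nM rat-liver coatomer. Substrate was 0.6 μM [α32P]GTP•myrArf1 on PI4P LUVs extruded through 0.03 μm pores. p23, p24 or p25 cytoplasmic-tail peptides (p25 also palmitoyl- or WRM-extended) were titrated in. Reactions ran 3 min at 30 °C. Palmitoyl-peptide data were fit to one-site binding with offset; duplicate experiments.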

The test system of data set [3] is [α^32P]GTP•Arf1 (myrArf1). In words: GAP assay: Arf GAP titration, hydrolysis of [α^32P]GTP bound to myrArf1. The class given is biochemical, Human. The note with it: for C50 (amount of Arf GAP needed for 50% of maximum observed hydrolysis) / Maximum GTP Hydrolysis: 0.6 μM [α^32P]GTP•Arf1, 3 min, 30 °C, mean ± SD, three experiments.
Data set [4] has as its target T1, Arf GAP2. To be noted: tryptophan fluorescence assay; ref [33]; cited from earlier work.
The target in data set [5] is T1, Arf GAP2. In words: Time dependence. Format: biochemical.
In another data set the test system is coatomer. The note with it: ref [18]; cited from earlier work.
A further data set can be described thus: Protein binding to LUVs. To be noted: 1 μM Arf GAP2; 5 min, 30°C; Coomassie Blue; not shown. In outline:
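Sucrose-loaded LUVs (1 mM total lipid), extruded through 0.03 or 1 μm pores, were incubated with purified Arf GAP2 (1 μM) for 5 min at 30 °C. Vesicles were pelleted at 100,000 × g for 15 min at 4 °C. Bound protein was resolved by SDS-PAGE and stained with Coomassie Blue.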

In data set [6] the target is T1, Arf GAP2. In words: Saturation kinetics following [α^32P]GTP hydrolysis. The class given is biochemical. To be noted: 25 μM peptide, 124 nM coatomer, LUVs 0.03 μm. The procedure, abridged:
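Saturation kinetics used [α32P]GTP•Arf1, titrated into reactions with 10 nM Arf GAP2 [1–521]-His6 and 124 nM coatomer, with or without 25 μM p25 peptide. LUVs contained PI4P and were extruded through 0.03 μm pores. Reactions stopped after 3 min at 30 °C. Data were fit to Michaelis-Menten and Hill equations, with kcat calculated from Vmax; three experiments.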

Data set [7] addresses T1, Arf GAP2. In words: Saturation kinetics, tryptophan fluorescence based assay. The note with it: 25 μM peptide, 124 nM coatomer, LUVs 0.03 μm. The class given is biochemical. In outline: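 myrArf1•GTP was titrated into reactions with 114 nM Arf GAP2 [1–521]-His6, 124 nM coatomer and PI4P LUVs (0.03 μm pores), with or without 25 μM p25 peptide. GTP→GDP conversion was followed by tryptophan fluorescence. Readings were corrected for time-dependent fluorescence change of Arf GAP2 ± coatomer. Initial rates were fit to Michaelis-Menten and Hill equations; kcat came from Vmax.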

The subject of the next data set is ASAP1. In words: Effect of coatomer and p25 on ASAP1 GAP activity. The class given is biochemical. The note with it: 1 nM ASAP1, 3 min 30°C. The procedure, abridged: (§1)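 GAP enzyme was Arf GAP2 [1–521]-His6 or His10-[325–724]ASAP1. Mixtures held 0.6 μM [α32P]GTP•Arf1 on PI4P LUVs extruded through 0.03 μm pores, with or without 124 nM coatomer and 25 μM p25 peptide. Fraction of GTP hydrolysed in 3 min at 30 °C was measured.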

A further data set deals with Arf GAP1. The data set is described as follows: Effect of p25 on Arf GAP1 with and without coatomer. The class given is biochemical. The note with it: 25 μM p25, 28 nM Arf GAP1, 124 nM coatomer, 3 min 30°C.
Data set [8] relates to Arf GAP2. The data set is described as follows: Effect of p25 on Arf GAP2 with and without coatomer. The class given is biochemical. To be noted: 3 min 30°C. The procedure, abridged:
as §1

For data set [9], the target named is T1, Arf GAP2. The data set is described as follows: Coatomer titration in Arf GAP2 GAP assay. Format: biochemical. The procedure, abridged:
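Coatomer was titrated into reactions with 11.4 nM Arf GAP2 [1–521]-His6, 0.6 μM [α32P]GTP•myrArf1 and 25 μM p25 peptide. LUVs contained PI4P and were extruded through 1.0 or 0.03 μm pores. Reactions ran 3 min at 30 °C. Read-out was hydrolysis of Arf1-bound GTP.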

Setting [10] is: 11.4 nM Arf GAP2, 124 nM coatomer.
The mark [11] stands for this setting: LUVs 2.5% PI4P, 0.03 μm pores, 124 nM coatomer and 25 μM p25 where indicated.
The mark [12] stands for this setting: LUVs 2.5% PI4P, 1.0 μm pores, 124 nM coatomer and 25 μM p25 where indicated.
Where [13] appears, read: LUVs 2.5% PIP2, 0.03 μm pores, 124 nM coatomer where indicated.
The mark [14] stands for this setting: LUVs 2.5% PIP2, 1.0 μm pores, 124 nM coatomer where indicated.

T1 sequence (Q8N6H7 whole entry): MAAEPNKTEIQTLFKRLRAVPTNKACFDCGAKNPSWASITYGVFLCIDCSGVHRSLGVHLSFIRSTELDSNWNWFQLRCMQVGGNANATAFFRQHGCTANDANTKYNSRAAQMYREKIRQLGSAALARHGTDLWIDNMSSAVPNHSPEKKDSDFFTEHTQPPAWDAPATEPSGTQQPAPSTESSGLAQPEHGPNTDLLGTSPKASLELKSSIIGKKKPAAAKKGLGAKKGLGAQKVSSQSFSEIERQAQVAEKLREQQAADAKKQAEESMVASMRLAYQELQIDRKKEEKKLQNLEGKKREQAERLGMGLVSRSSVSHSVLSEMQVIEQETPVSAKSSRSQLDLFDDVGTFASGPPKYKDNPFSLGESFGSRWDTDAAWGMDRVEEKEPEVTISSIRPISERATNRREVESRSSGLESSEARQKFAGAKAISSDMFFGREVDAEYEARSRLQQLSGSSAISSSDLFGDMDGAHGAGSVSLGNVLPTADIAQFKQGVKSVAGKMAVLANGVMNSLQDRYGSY

In the case of phosphatidylinositol 4-phosphate [PI4P], at Arf GAP2 [1] (124 nM coatomer present), the “reduction of C50 by PI4P” value was 2 fold. Moreover, on Arf GAP2 [1], the “effect of phosphoinositide on Arf GAP2 activity” value is “had no effect by itself”.
As to `CC[C@H](C)[C@H](NC(=O)[C@H](CC(C)C)NC(=O)[C@H](CCCCN)NC(=O)[C@H](CCCCN)NC(=O)[C@H](C)NC(=O)[C@H](CCCCN)NC(=O)[C@H](Cc1ccccc1)NC(=O)[C@H](Cc1ccccc1)NC(=O)[C@H](CCCNC(=N)N)NC(=O)[C@H](CCCNC(=N)N)NC(=O)[C@H](CC(C)C)NC(=O)[C@@H](N)Cc1ccc(O)cc1)C(=O)N[C@@H](CCC(=O)O)C(=O)O` [p23] (H-YLRRFFKAKKLIE-OH; N-terminus and C-terminus assumed), at Arf GAP2 [2] (setting [10]), the “effect of peptide on Arf GAP2 activity” value is on record as “stimulated GAP activity”.
Regarding “Arf GAP2: [1–521] Arf GAP2 His6 expressed in E. coli and purified from inclusion bodies”, the “extent of hydrolysis at highest Arf GAP2 concentration” value in data set [3] (3.4 μM Arf GAP2, no coatomer, footnote 1) is given as 25% – 40. The “C50 (amount of Arf GAP needed for 50% of maximum observed hydrolysis)” value in data set [3] (setting [11]), in data set [3] (setting [12]), in data set [3] (setting [13]) and in data set [3] (setting [14]) was > 500 nM in each case. For the same molecule, the “Maximum GTP Hydrolysis” value in data set [3] (setting [11]) was 15 ± 1%; in [3] (setting [12]) it was 6.2 ± 1.2%; in [3] (setting [13]), 37 ± 5.2%; in data set [3] (setting [14]) it was 25 ± 2.0%. In data set [3] (no coatomer), the “GAP activity compared to purified Arf GAP1” value is given as “little activity compared to purified Arf GAP1”. Moreover, the “effect of coatomer and curvature on Arf GAP2” value in the data set with Arf GAP2 [4] was “stimulated by coatomer but was not affected by curvature”. Also, the “first order rate constant, effect of vesicle size” value with Arf GAP2 [5] (3.4 μM Arf GAP2, 0.6 μM myrArf1•GTP, no coatomer) was “three-fold greater on the smaller vesicles than on the larger vesicles”. For the same molecule, the “rate constant relative to kcat of Arf GAP1” value with Arf GAP2 [5] (3.4 μM Arf GAP2, no coatomer, kcat of Arf GAP1 from ref 22) is recorded as “less than 1/100”. The “binding to coatomer relative to Arf GAP1” value in the data set on coatomer is listed as “bind coatomer more tightly than does Arf GAP1”. In addition, in the data set “Protein binding to LUVs”, the “effect of vesicle size on Arf GAP2 binding to LUVs” value is reported as “did not detect an effect of vesicle size”.
Take “phosphatidylinositol 4,5-bisphosphate [PIP2]”: the “effect of phosphoinositide on Arf GAP2 activity” value at Arf GAP2 [1] was “affected the extent of hydrolysis but not the C50”.
`CSCC[C@H](NC(=O)[C@H](CCCNC(=N)N)NC(=O)[C@@H](N)Cc1c[nH]c2ccccc12)C(=O)N[C@@H](CCCNC(=N)N)C(=O)N[C@@H](Cc1c[nH]cn1)C(=O)N[C@@H](CC(C)C)C(=O)N[C@@H](CCCCN)C(=O)N[C@@H](CO)C(=O)N[C@@H](Cc1ccccc1)C(=O)N[C@@H](Cc1ccccc1)C(=O)N[C@@H](CCC(=O)O)C(=O)N[C@@H](C)C(=O)N[C@@H](CCCCN)C(=O)N[C@@H](CCCCN)C(=O)N[C@@H](CC(C)C)C(=O)N[C@H](C(=O)O)C(C)C` (H-WRMRHLKSFFEAKKLV-OH): the “effect of peptide on Arf GAP2 activity” value on Arf GAP2 [2] (setting [10]) is “stimulated activity”.
Take `CC(C)C[C@H](NC(=O)[C@H](Cc1c[nH]cn1)NC(=O)[C@@H](N)CCCNC(=N)N)C(=O)N[C@@H](CCCCN)C(=O)N[C@@H](CO)C(=O)N[C@@H](Cc1ccccc1)C(=O)N[C@@H](Cc1ccccc1)C(=O)N[C@@H](CCC(=O)O)C(=O)N[C@@H](C)C(=O)N[C@@H](CCCCN)C(=O)N[C@@H](CCCCN)C(=O)N[C@@H](CC(C)C)C(=O)N[C@H](C(=O)O)C(C)C` [p25] (H-RHLKSFFEAKKLV-OH; N-terminus and C-terminus assumed): the “effect of p25 on kcat” value on Arf GAP2 [6] and at Arf GAP2 [7] was “increased the kcat of the reaction” throughout. Besides, the “effect of p25 on time dependence of hydrolysis” value on Arf GAP2 [5] (25 μM p25 with coatomer) is listed as “accelerated hydrolysis”. In the data set on ASAP1 (25 μM p25, 124 nM coatomer), the “effect of p25 on ASAP1 with coatomer” value is reported as “coatomer-dependent inhibition was increased by p25”. Besides, in the data set with ASAP1 (25 μM p25, no coatomer), the “effect of p25 on ASAP1 without coatomer” value is listed as “no effect in the absence of coatomer”. The “effect of p25 on Arf GAP1” value in the data set on Arf GAP1 is listed as “stimulated by p25 when coatomer was present”. For the same molecule, a half-maximal effect at Arf GAP2 [2] (EC50) was put at 0.5 ± 0.2 µM. Moreover, the “effect of peptide on Arf GAP2 activity” value on Arf GAP2 [2] (setting [10]) is “stimulated GAP activity”. Further, the “peptide concentration above which the effect decreased” value at Arf GAP2 [2] (concentrations greater than, 11.4 nM Arf GAP2, 124 nM coatomer) was 25 to 50 µM. Also, the “effect of p25 on Arf GAP2 with coatomer” value with Arf GAP2 [8] (25 μM p25, 11.4 nM Arf GAP2, 124 nM coatomer) is “increased the activity in the samples containing both Arf GAP2 and coatomer”. Also, the “Arf GAP2 activity without coatomer” value in the data set with Arf GAP2 [8] (25 μM p25, 11.4 nM Arf GAP2, no coatomer) is reported as “No activity was detected in the absence of coatomer”. The “effect of p25 on Arf GAP2 without coatomer” value in the data set on Arf GAP2 [8] (25 μM p25, 3.4 μM Arf GAP2, no coatomer) was “had no effect”. The “effect of p25 on coatomer dependence of Arf GAP2 activity” value at Arf GAP2 [9] (25 μM p25, 11.4 nM Arf GAP2, 0.03 and 1.0 μm LUVs) is reported as “increased the extent of hydrolysis”. For the same molecule, the “coatomer concentration at peak activity, with p25” value at Arf GAP2 [9] (25 μM p25 peptide, smaller LUVs, 11.4 nM Arf GAP2, 3 min, 30 °C) is 100 nM. Also, the “coatomer concentration below which p25 effect was greatest” value on Arf GAP2 [9] (smaller LUVs, 25 μM p25, 11.4 nM Arf GAP2) was “less than 250 nM”.

B1: Arf GAP3: Arf GAP that functions with the coat protein coatomer (protein, UniProt Q9NP61 1-516, looked up)
ADP-ribosylation factor …: MGDPSKQDILTIFKRLRSVPTNKVCFDCGAKNPSWASITYGVFLCIDCSGSHRSLGVHLSFIRSTELDSNWSWFQLRCMQVGGNASASSFFHQHGCSTNDTNAKYNSRAAQLYREKIKSLASQATRKHGTDLWLDSCVVPPLSPPPKEEDFFASHVSPEVSDTAWASAIAEPSSLTSRPVETTLENNEGGQEQGPSVEGLNVPTKATLEVSSIIKKKPNQAKKGLGAKKGSLGAQKLANTCFNEIEKQAQAADKMKEQEDLAKVVSKEESIVSSLRLAYKDLEIQMKKDEKMNISGKKNVDSDRLGMGFGNCRSVISHSVTSDMQTIEQESPIMAKPRKKYNDDSDDSYFTSSSSYFDEPVELRSSSFSSWDDSSDSYWKKETSKDTETVLKTTGYSDRPTARRKPDYEPVENTDEAQKKFGNVKAISSDMYFGRQSQADYETRARLERLSASSSISSADLFEEPRKQPAGNYSLSSVLPNAPDMAQFKQGVRSVAGKLSVFANGVVTSIQDRYGS
In the case of B1, the “binding to coatomer relative to Arf GAP1” value in the data set on coatomer is on record as “bind coatomer more tightly than does Arf GAP1”.
